Here are results for three compounds from ChEMBL document CHEMBL1629492 (Eur J Med Chem, 2010).

For test [1], the target named is T1, Alpha-1B adrenergic receptor (Rattus norvegicus, UniProt P15823).
T1 sequence (P15823 whole entry): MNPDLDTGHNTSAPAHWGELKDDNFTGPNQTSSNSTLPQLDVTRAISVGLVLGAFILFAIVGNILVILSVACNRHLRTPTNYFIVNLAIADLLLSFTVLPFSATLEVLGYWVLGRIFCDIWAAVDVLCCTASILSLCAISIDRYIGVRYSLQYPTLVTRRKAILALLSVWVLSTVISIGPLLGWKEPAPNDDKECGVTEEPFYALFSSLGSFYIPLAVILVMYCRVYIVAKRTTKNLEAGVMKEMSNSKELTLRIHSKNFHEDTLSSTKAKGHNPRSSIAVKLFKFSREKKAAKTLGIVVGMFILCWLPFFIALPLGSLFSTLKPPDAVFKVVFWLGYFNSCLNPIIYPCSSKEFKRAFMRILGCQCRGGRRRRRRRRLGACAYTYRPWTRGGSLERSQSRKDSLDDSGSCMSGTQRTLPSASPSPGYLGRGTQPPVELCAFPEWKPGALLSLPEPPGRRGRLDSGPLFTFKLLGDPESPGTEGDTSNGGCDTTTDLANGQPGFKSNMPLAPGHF
As to the kind of experiment: Antagonist activity at Alpha-1B adrenoceptor in Wistar rat spleen assessed as phenylephrine induced contractions after 30 mins. The format is functional, tissue-based. Particulars: read-out: pA2 (converted). In short, it runs like this:
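Spleen strips from male Wistar rats (275–300 g) were set up in a 20 mL bath of physiological salt solution (pH 7.4, 37 °C, 95% O2/5% CO2) under 1 g tension and equilibrated 2 h. Two cumulative phenylephrine curves were run, each followed by 30 min washing, then 30 min incubation with vehicle or antagonist before a third curve. Values are Schild pA2, or pKB where slopes were nonparallel; 4–6 experiments.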

For test [2], the target named is T2, Alpha-1D adrenergic receptor (Rattus norvegicus) (UniProt P23944).
T2 sequence (whole entry): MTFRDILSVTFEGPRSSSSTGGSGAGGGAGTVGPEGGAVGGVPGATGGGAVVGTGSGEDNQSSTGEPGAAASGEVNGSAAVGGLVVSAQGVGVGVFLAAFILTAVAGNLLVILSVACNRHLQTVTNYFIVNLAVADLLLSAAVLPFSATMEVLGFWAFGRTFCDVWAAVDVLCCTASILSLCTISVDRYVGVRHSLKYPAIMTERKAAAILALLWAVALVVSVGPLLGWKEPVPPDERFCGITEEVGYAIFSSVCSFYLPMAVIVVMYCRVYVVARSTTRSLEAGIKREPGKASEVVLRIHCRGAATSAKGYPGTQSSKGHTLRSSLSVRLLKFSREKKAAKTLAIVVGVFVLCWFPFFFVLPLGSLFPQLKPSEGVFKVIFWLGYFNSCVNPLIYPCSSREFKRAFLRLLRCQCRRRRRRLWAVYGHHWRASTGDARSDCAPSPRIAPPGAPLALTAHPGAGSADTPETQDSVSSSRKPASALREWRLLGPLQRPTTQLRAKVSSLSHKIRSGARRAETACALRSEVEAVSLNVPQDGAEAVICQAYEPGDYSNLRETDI
Particulars: Wistar, Thoracic aorta.

Turning to `COc1ccc(C[C@@H](C)NCCOc2ccccc2OCC(F)(F)F)cc1S(N)(=O)=O`, the Kb in test [1] is 1.1 nM. With `COc1ccc(C[C@@H](C)NCCOc2ccccc2OCc2ccccc2)cc1S(N)(=O)=O`, in test [2], the negative-log Kb (pKb) came out at 9.2. Consider `COc1ccc(C[C@@H](C)NC[C@H]2Oc3ccccc3O[C@H]2C)cc1S(N)(=O)=O`, for which the Kb in test [1] was 30.9 nM.
